Screening results deposited in PubChem by Johns Hopkins Ion Channel Center.
TRPC4 potent: TRPC4 (mouse) allosteric potentiation. Q9QUQ5. HEK293 TRPC4beta/mu-opioid, DAMGO EC20, Fluo-4 Ca2+ flux; hits give high values. B-score at 10 µM. 310,000 compounds, 0.42% hits;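 active = B-score of calcium response area above 5 SD of library B-scores, with initial fluorescence ratio within 5 SD of library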;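 also: B-score of integrated fluorescence ratio over time as area under calcium response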
TRPC4 act: activators of mouse TRPC4 channel; HEK293 TRPC4beta/mu-opioid, Fluo4 calcium fluorescence; hits give high values; B-score at 10 µM; 310,000 compounds, 0.49% hits; AID 2237;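 active = B-score above 5 SD of library B-scores, and initial fluorescence ratio not above library mean plus 5 SD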;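 also: positive B-score marks a calcium rise read as TRPC4 activation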
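Incubation: 45 min room-temperature Fluo4 loading, 110 s read / System: HEK293 cells stably co-expressing mouse TRPC4beta and mu-opioid receptor / Signal: Fluo4 fluorescence, kinetic / Control set: buffer (low) and maximal DAMGO (high) / Measure: integrated baseline-normalised fluorescence ratio, converted to per-well B score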
TRPC6 activator: activates the mouse TRPC6 cation channel; HEK293-TRPC6 membrane potential dye fluorescence; hits give high values; B-score at 10 µM; 310,000 compounds, 0.13% hits; AID 2550;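 active = B-score of the integrated fluorescence ratio above library mean plus 3 SD, and starting fluorescence ratio within library mean plus 5 SD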;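 also: higher score means more depolarization so channel activation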
TRPC4 block: TRPC4 (mouse) channel inhibition | HEK293 TRPC4beta/mu-opioid, DAMGO-evoked Fluo4 calcium flux; hits give low values | B-score at 10 µM | 300,000 compounds, 0.39% hits;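 active = B-score over 3 SD under the library average, no early fluorescence shift, positive overall ratio signal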
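material = TRPC4beta/mu-opioid receptor HEK293 cell line | probe or stimulus = sequential submaximal and maximal DAMGO stimulation | compound dosing = one concentration per compound | measured by = Fluo4 Ca2+ flux fluorescence | evaluation = integrated fluorescence ratio relative to baseline, converted to per-well B score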
TRPC6 inh: mouse TRPC6 channel inhibition | Q61143 | HEK293-TRPC6, membrane potential dye, ACh-evoked depolarization; hits give low values | B-score at 10 µM | 310,000 compounds, 1.1% hits;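 active = B-score under library mean minus 3 SD, initial fluorescence not abnormally high, positive integrated signal ratio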;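 also: B-score derived from integrated fluorescence ratio over the kinetic read; more negative B-score means stronger inhibition of depolarization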
* hit, by the source's call; i = inactive; . = no result shown. Compounds with a hit are over-represented: about 2.3% of the library has one in this group of screens.

SMILES	TRPC4 potent	TRPC4 act	TRPC6 activator	TRPC4 block	TRPC6 inh
CCOC(=O)CSc1nc2ccccc2c(=O)n1CC1CCCC1	i	i	i	-9*	i
CCC1CN(C(=O)N2CCC(C(=O)NCCc3ccc(OC)c(OC)c3)CC2)c2ccccc2O1 (stereo unspecified)	i	i	i	i	i
Cc1ccc(/C=C/C(=O)c2ccc(O)cc2)cc1	i	i	i	-6*	i
Cc1ccc(Cl)cc1NC(=O)CNCC(c1ccccc1)N(C)C (stereo unspecified)	i	118*	i	i	i
CCc1ccc(NC(=O)c2cnccn2)cc1	i	i	i	i	i
CCOC(=O)C1=NNC(C(=O)c2ccccc2)C1c1ccc(C)cc1 (stereo unspecified)	i	i	i	-8*	i
COc1ccc(S(=O)(=O)NC2CCCC2)c(Cl)c1Cl	11*	i	i	i	i
Cc1ccc(C(C)C)cc1OCCCCN1CCCC1	26*	i	i	i	i
CCOC(=O)C1CC=C(Cl)CC1C(=O)Nc1nccs1 (stereo unspecified)	i	i	i	i	i
CC(=O)Nc1ccc(S(=O)(=O)N2CCN(C(=O)c3ncoc3-c3ccc(C)cc3)CC2)cc1	i	i	i	i	i
Cc1c(OCC(=O)NC2CCN(Cc3ccccc3)CC2)ccc2c3c(c(=O)oc12)CCC3	11*	i	i	i	i
Cc1cccc(NC(=S)NC2CC3CCC(C2)N3Cc2ccco2)c1C (stereo unspecified)	i	i	i	i	i
CC(=O)c1cccc(OCc2cc(C(=O)N3CCSCC3)no2)c1	i	i	i	i	i
Cc1ccccc1OCCCCN1CCCCC1	i	i	i	i	i
CN1C(C(=O)NCc2cccc(Br)c2)CC2Cn3c(nc4ccccc43)C21 (stereo unspecified)	i	i	i	i	i
CCc1cccc(CC)c1NC(=O)COC(=O)CC1c2ccccc2CCN1S(=O)(=O)c1ccccc1 (stereo unspecified)	i	i	i	i	i
Cc1ccc(C(=O)N2CCN(c3ccccn3)CC2)cc1C	i	i	i	i	i
COC(=O)CCC(=O)OC1(C)C(=O)C=C2C=C(C3CC3)N(CCc3ccccn3)C=C2C1=O (stereo unspecified)	i	i	i	i	i
Cc1c(Cl)ccc(S(=O)(=O)NCCCn2ccnc2)c1Cl	i	50*	i	i	i
CN(CCc1ccccn1)C(=S)Nc1cccc(S(=O)(=O)N(C)C)c1	i	101*	i	i	i
COc1ccc(C=Nc2ccc3[nH]ncc3c2)c(O)c1	i	i	i	i	i
CC1CCCC(C)N1CCCNC(=O)Cn1c(=O)c2cccn2c2cccnc21 (stereo unspecified)	i	i	i	i	i
Cc1ccccc1OCCCc1c(C)n[nH]c1C	i	i	i	.	i
CCOC(=O)c1c(NC(=O)COC(=O)Cc2c[nH]c3ccccc23)sc(C(=O)N(C)C)c1C	53*	175*	i	i	i
Cc1ccc(C(=O)NNC(=S)NC(=O)c2ccco2)cc1	i	133*	i	i	i
SMILES	TRPC4 potent	TRPC4 act	TRPC6 activator	TRPC4 block	TRPC6 inh
CCOc1ccccc1N(CC(=O)N1CCOCC1)S(=O)(=O)c1ccc(SC)cc1	i	175*	i	i	i
Cc1cc(N2CCN(C)CC2)n2cc(-c3ccc(F)cc3)nc2n1	15*	i	i	i	i
CCOC(=O)c1c(S(=O)(=O)NCCCc2ccco2)c(C)n(C)c1C	i	i	i	i	i
Cc1ccc2cc(CN(CCN3CCOCC3)Cc3nnnn3Cc3ccco3)c(=O)[nH]c2c1C	i	i	i	i	i
Cc1ccc(N=C2C(=O)Nc3ccccc32)cc1	i	i	i	i	i
Cn1c(CN2CCOCC2)nc2cc(NC(=O)COc3ccccc3)ccc21	i	i	i	i	i
CCc1ccc(C(C)NC(=O)C2CCCO2)cc1 (stereo unspecified)	i	i	i	i	i
COc1cccc2c(Cl)c(CC=C(Cl)Cl)c(C)nc12	i	i	i	i	i
Cc1c(C(=O)OCC(C)(C)CN(C)C)oc2ccccc12	i	i	i	i	i
